According to ChEMBL document CHEMBL1139980, “Identification of 1-isopropylsulfonyl-2-amine benzimidazoles as a new class of inhibitors of hepatitis B virus” (Eur J Med Chem, 2007):
pIC50: −log10 of the molar value. Active and inactive are the calls of the source. No cut-off for these calls is given here.

Experiments:
Hepatitis B virus = assay: Inhibition of cytoplasmic HBV DNA synthesis in HepG2.2.15 cells after 8 days; format: functional, organism-based; settings: for pIC50: HepG2.2.15, 192 h
Procedure, shortened: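 Confluent HepG2.2.15 cultures were treated with various doses. A 50 µL supernatant sample was added to extraction buffer, boiled for 10 min and centrifuged for 5 min, and aliquots were run in fluorescent PCR with HBV-specific primers and probe. IC50 was taken as the concentration giving 50% inhibition of cytoplasmic HBV DNA synthesis.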

[1] = Selectivity index, ratio of CC50 for HepG2.2.15 cells to IC50 for HBV; format: functional
Procedure, shortened: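 The index was calculated as CC50 divided by IC50. CC50 came from an 8-day MTT assay in HepG2.2.15 cells, and IC50 from fluorescent-PCR quantification of HBV DNA after treatment of confluent HepG2.2.15 cultures.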

| Structure (SMILES) | pIC50 (Hepatitis B virus) | Ratio CC50/IC50 [1] | Activity (Hepatitis B virus) |
| --- | --- | --- | --- |
| CC(C)S(=O)(=O)n1c(N)nc2ccc(NS(=O)(=O)c3ccccc3)cc21 | 5.82 | 41 | – |
| CC(C)S(=O)(=O)n1c(N)nc2ccc(NC(=O)c3ccccc3)cc21 | 4.47 | >15 | – |
| CC(C)S(=O)(=O)n1c(N)nc2cc(NC(=O)c3ccccc3)ccc21 | 5.70 | >250 | – |
| Cc1ccc(S(=O)(=O)Nc2ccc3c(c2)nc(N)n3S(=O)(=O)C(C)C)cc1 | 4.80 | 9 | – |
| CC(C)S(=O)(=O)n1c(N)nc2ccc(NS(=O)(=O)c3cccc([N+](=O)[O-])c3)cc21 | 4.98 | 5 | – |
| Nc1ccn([C@@H]2CS[C@H](CO)O2)c(=O)n1 [LAMIVUDINE] | – | >2632 | – |
| Nc1ncnc2c1ncn2CCOCP(=O)(O)O [ADEFOVIR] | 5.77 | 34 | – |
| CC(C)S(=O)(=O)n1c(N)nc2ccc(NCc3ccccc3)cc21 | – | – | inactive |
| Cc1ccc(S(=O)(=O)Nc2ccc3nc(N)n(S(=O)(=O)C(C)C)c3c2)cc1 | 5.32 | 17 | – |
| Cc1ccc(C(=O)Nc2ccc3nc(N)n(S(=O)(=O)C(C)C)c3c2)cc1 | 5.38 | >119 | – |
| CC(C)S(=O)(=O)n1c(N)nc2cc(NC(=O)c3ccc(F)cc3)ccc21 | 5.43 | 9 | – |

Continued by rising pIC50 (Hepatitis B virus), values first:

| pIC50 (Hepatitis B virus) | Structure (SMILES) | Ratio CC50/IC50 [1] | Activity (Hepatitis B virus) |
| --- | --- | --- | --- |
| 5.92 | CC(C)S(=O)(=O)n1c(N)nc2ccc(NC(=O)c3ccc(F)cc3)cc21 | 56 | – |
| 6.03 | CC(C)S(=O)(=O)n1c(N)nc2ccc(NC(=O)c3ccccc3F)cc21 | 51 | – |
| 6.09 | CC(C)S(=O)(=O)n1c(N)nc2ccc(NC(=O)c3ccccc3Cl)cc21 | 107 | – |
| 6.15 | CC(C)S(=O)(=O)n1c(N)nc2ccc(NC(=O)c3c(F)cccc3F)cc21 | 274 | – |
| 6.15 | COc1cccc(CN(Cc2cccc(OC)c2)c2ccc3nc(N)n(S(=O)(=O)C(C)C)c3c2)c1 | 123 | – |
